Reference: ChEMBL document CHEMBL4130432, “Lipid Peroxidation and Cyclooxygenase Enzyme Inhibitory Compounds from Prangos haussknechtii” (J Nat Prod, 2017)

What was measured:
[1] = Antioxidant activity assessed as inhibition of ferrous chloride-induced lipid peroxidation in […] labelled SLPC large unilamellar vesicle measured over 21 mins by fluorescence assay; format: functional
Summary of the method: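 Vesicle model: large unilamellar vesicles carrying the fluorescent probe 3-[p-(6-phenyl)-1,3,5-hexatrienyl]phenylpropionic acid. Lipid peroxidation was followed by the emitted fluorescence on a fluorometer. Values are 50% inhibitory concentrations, expressed as mean ± SEM (n = 2).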

[2] = Antioxidant activity assessed as redox reaction between compound and MTT in DMSO measured after 6 hrs; format: functional
Summary of the method: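 Reduction of MTT to formazan was read on a microplate reader. Results are reported as 50% inhibitory concentrations, mean ± SEM (n = 2).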

[3] = target: T1, Prostaglandin G/H synthase 1 (Ovis aries, UniProt P05979); experiment: Inhibition of ovine COX1 using arachidonic acid as substrate pretreated for 3 mins followed by substrate addition measured immediately
T1 sequence (P05979 whole entry): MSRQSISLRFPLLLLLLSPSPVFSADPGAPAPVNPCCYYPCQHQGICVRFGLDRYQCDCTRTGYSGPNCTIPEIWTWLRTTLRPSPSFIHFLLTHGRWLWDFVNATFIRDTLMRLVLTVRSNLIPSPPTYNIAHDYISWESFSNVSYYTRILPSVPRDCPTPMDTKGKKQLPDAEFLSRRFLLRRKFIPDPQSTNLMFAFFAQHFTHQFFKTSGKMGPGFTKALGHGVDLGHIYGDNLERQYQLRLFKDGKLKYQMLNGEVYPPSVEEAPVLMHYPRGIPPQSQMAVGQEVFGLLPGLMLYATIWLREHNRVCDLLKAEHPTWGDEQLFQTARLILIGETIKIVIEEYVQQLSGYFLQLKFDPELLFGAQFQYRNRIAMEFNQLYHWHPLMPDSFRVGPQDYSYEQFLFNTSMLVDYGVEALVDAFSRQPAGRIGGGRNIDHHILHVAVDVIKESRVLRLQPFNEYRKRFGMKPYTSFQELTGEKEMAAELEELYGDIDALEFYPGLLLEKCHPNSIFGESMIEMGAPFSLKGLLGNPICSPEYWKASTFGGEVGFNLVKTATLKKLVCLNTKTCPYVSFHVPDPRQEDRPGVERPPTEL
Summary of the method: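 COX-1 enzyme was prepared in-house from ram seminal vesicles. Activity was monitored in a micro oxygen chamber using an oxygen electrode attached to a biological oxygen monitor.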

[4] = target: T2, Prostaglandin G/H synthase 2 (Homo sapiens, UniProt P35354); experiment: Inhibition of human COX2 expressed in insect cells using arachidonic acid as substrate pretreated for 3 mins followed by substrate addition measured immediately; format: cell-based
T2 sequence (P35354 whole entry): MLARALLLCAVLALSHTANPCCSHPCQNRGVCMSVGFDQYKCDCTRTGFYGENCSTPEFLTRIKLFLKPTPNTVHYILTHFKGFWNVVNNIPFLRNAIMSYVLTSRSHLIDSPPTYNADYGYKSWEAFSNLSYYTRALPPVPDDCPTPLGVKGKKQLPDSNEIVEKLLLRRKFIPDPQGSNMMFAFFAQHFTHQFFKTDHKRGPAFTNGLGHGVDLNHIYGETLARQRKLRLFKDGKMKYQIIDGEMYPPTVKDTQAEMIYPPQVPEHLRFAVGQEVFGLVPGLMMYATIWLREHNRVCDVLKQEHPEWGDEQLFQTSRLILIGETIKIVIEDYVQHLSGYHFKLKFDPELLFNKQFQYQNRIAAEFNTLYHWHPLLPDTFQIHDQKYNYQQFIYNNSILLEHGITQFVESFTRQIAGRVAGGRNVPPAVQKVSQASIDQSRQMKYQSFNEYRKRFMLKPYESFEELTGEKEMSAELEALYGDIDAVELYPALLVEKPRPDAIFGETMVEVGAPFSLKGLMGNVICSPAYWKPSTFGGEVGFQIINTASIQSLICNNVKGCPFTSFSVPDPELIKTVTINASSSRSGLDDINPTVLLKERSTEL

Structure (SMILES) | IC50 [1] [µM] | IC50 [2] [µM] | IC50 ([4]; read-out: IC50) [µM] | also measured
O=C(O)C(O)Cc1ccccc1 (centres undefined) | 161 |  |  | 
CC(=O)OC1C2OC(CC(C)=CC2=O)C1(O)C=C(C)C (centres undefined) | 114 | 67.1 |  | IC50 [3]: Not Active; IC50 [4]: Not Active
CCC(C)C(C(=O)O)N(C(=O)C(N)CC(C)C)C(C(=O)O)C(C)CC (centres undefined) | 43 | 48.6 | 34.6 | IC50 [3]: Not Active
COc1ccc2ccc(=O)oc2c1C/C=C(\C)COC(=O)CC(C)C | 86.1 | 128 | 56.4 | IC50 ([3]; read-out: IC50): 47.7 µM
COc1ccc2ccc(=O)oc2c1C/C=C(\C)COC(=O)C=C(C)C | 62.6 | 122 | 45.3 | IC50 ([3]; read-out: IC50): 36.8 µM
O=C1O[C@H]([C@@H](O)CO)C(O)=C1O [ASCORBIC ACID] |  | 142 |  | 
CC(=O)Oc1ccccc1C(=O)O [ASPIRIN] |  |  |  | IC50 [4]: Not Active
Cc1cc(C(C)(C)C)c(O)c(C(C)(C)C)c1 [BUTYLATED HYDROXYTOLUENE] | 6.9 |  |  | 
CC(C)(C)c1cc(O)ccc1O [E319] | 10 | 150 |  | 
CC(C)=CCOc1c2ccoc2cc2oc(=O)ccc12 [ISOIMPERATORIN] | 63.7 |  |  | 
O=C(O)CC(O)C(=O)O (centres undefined) [MALIC ACID] | 97.7 |  |  | 
COc1ccc2cc([C@H](C)C(=O)O)ccc2c1 [NAPROXEN] |  |  | 52.2 | 
COc1ccc2ccc(=O)oc2c1CC=C(C)C [OSTHOLE] | 120 |  | 81.1 | IC50 ([3]; read-out: IC50): 52.5 µM
CC1(C)O[C@H]1COc1c2ccoc2cc2oc(=O)ccc12 [OXYPEUCEDANIN] | 74.8 |  |  | 
